DAGLB inhibitor – diacylglycerol lipase beta (human) inhibition. actives 0.059% (n = 340,000). inhibition, % at 5.17 µM. AID 504411. HEK293T DAGLB membrane lysate, EnzChek fluorogenic substrate. Q8NCG7; in the data active = inhibition above about 34%;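 note: 0% = enzyme with vehicle and 100% = wells lacking enzyme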
Target sequence (Q8NCG7 whole entry, looked up): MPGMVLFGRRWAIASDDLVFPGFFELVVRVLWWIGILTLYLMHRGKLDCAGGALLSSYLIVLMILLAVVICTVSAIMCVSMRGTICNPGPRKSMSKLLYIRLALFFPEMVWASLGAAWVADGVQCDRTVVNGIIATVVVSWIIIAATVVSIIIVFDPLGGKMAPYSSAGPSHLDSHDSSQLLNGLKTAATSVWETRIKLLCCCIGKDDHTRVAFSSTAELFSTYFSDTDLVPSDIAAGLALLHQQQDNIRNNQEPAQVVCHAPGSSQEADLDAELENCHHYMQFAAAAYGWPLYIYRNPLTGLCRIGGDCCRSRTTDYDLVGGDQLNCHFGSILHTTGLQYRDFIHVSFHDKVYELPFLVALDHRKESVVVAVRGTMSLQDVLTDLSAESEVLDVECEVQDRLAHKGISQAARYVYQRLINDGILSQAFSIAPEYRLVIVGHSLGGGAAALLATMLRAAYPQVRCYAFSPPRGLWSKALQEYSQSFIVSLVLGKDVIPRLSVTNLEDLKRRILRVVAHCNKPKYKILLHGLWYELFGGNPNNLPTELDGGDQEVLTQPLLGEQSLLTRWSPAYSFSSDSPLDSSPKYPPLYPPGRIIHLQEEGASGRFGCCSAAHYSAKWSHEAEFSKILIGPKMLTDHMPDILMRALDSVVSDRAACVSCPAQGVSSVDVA
core dimer inh – blocks dimerization of HCV core protein; TR-FRET GST/Flag-core106 dimerization, 1536-well; inhibition, % at 5 µM; actives 0.33% (n = 300,000); AID 1899;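 active = inhibition above the mean of all tested compounds plus 3 SD, set per screening campaign, cut at about 45% in these data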
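Test system: GST/Flag-tagged HCV core106 proteins; Medium: KF-containing HEPES buffer, pH 7.45, DTT, CHAPS, BSA; Times: compound-protein-antibody incubation 4 h at 22.5 °C; Detection: TR-FRET 671 and 617 nm emission; Benchmarks: wells lacking GST-core106 and wells with excess unlabelled core106.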
NR2E3 ag-1 – agonists of human nuclear receptor NR2E3. inhibition of corepressor binding, % at 4.78 µM. Q9Y5X4. actives 0.12% (n = 320,000). GST-NR2E3/biotin-RetCOR TR-FRET, 1536-well. AID 2300;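 active = percent inhibition above the cutoff of mean plus 3 SD of all tested compounds, set per screening campaign, cut at about 20% in these data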;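 note: 0% = DMSO wells and 100% = biotin wells as full block of FRET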
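Assay system: NR2E3–RetCOR corepressor complex. Quantity: 1.35 nM GST-NR2E3. Buffer or medium: pH 7.5 Tris-based buffer. Reagent: biotinylated RetCOR corepressor at 7 nM final. Schedule: 5 h at 4 °C. Detection: TR-FRET, emission read at 617 and 671 nm. Replicates: one well per compound, singlicate testing.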
MT1-MMP act inh – MT1-MMP (human) activation inhibition; HT1080 RFP-PRO-GFP cells, GFP/RFP ratio fluorescence, overnight; percent of plate control window, DMSO zero; GFP/RFP ratio change, % at 20 µM; actives 0.061% (n = 360,000);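 active = GFP/RFP ratio change of at least 30% with cell ATP level not reduced by more than half and red fluorescence within 50% of control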
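system = RFP-PRO-GFP reporter HT1080 cells | dosing = 20 µM single dose, 1% DMSO | timing = overnight cell settling, then overnight compound exposure, 37 °C, 5% CO2 | read-out basis = GFP/RFP fluorescence ratio | controls = DMSO and RFP-L50D-GFP cell wells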
Vif inh – HIV Vif inhibition; HEK293T cells, Vif self-association by quenched fluorescence, imaging, 24 h; inhibition, % at 7.49 µM; actives 0.35% (n = 340,000); AID 602346; in the data active = inhibition above about 50%, passing the limit was not always enough
NR2E3 ag-2 – human photoreceptor-specific nuclear receptor agonism. Q9Y5X4. AID 602229. CHO-S Gal4-NCOR/VP16-NR2E3 two-hybrid, luciferase. inhibition of corepressor binding, % at 3.98 µM. actives 0.35% (n = 360,000);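 active = inhibition above the mean of all tested compounds plus 3 SD, cut at about 70% in these data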;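 note: 0% = DMSO with NR2E3 transfected cells and 100% = cells lacking NR2E3 construct; higher means lower luciferase signal from less NR2E3 corepressor binding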
Starred values were filed as active, the others as inactive; / = not tested or not shown. Sampled rows, rich in hits. Any-hit rate of the full collection: about 1.1%.

SMILES	DAGLB inhibitor	core dimer inh	NR2E3 ag-1	MT1-MMP act inh	Vif inh	NR2E3 ag-2
COc1cc(OC)c(NC(=O)Cc2cccs2)cc1Cl	-2	7	1	4	-4	20
CCOC(=O)c1cc2c(OC)ccc(OC)c2n1CC(=O)c1ccccc1	-8	-12	-1	-3	7	-10
CC(C)c1cc(C(C)C)c(S(=O)(=O)N2c3ccccc3[C@@]3(Br)C[C@H]4C(=O)N[C@@H](Cc5ccccc5)C(=O)N4[C@@H]23)c(C(C)C)c1	/	46*	-1	/	/	/
COc1cc(S(=O)(=O)NCc2ccncc2)c(OC)cc1C	2	-10	0	0	51*	-2
c1ccc(CNc2nc(NCc3cccs3)nc3ccsc23)cc1	/	/	/	-3	-23	26
CN(CC(=O)NCC(=O)Nc1ccc(F)cc1)CC(=O)Nc1ccc(Cl)c(C(F)(F)F)c1	0	/	/	7	5	-14
Cc1cc(S(=O)(=O)N2CCOCC2)ccc1OCC(=O)N1CCCC1	0	3	3	3	65*	-6
COc1cc(OC)cc(C(=O)N(CN2CCCC2=O)c2ccccc2OC)c1	0	-1	1	0	54*	-2
COc1cc(/C=C2/C(=O)NN(c3cccc(C)c3)C2=O)cc([N+](=O)[O-])c1O	16	-9	0	11	-22	22
COC(=O)C[C@@H]1CC[C@@H](NC(=O)Nc2cc(F)ccc2F)[C@@H](CO)O1	/	/	/	5	/	/
O=C(c1ccc(=O)[nH]c1)N(c1ccccc1)C(CCc1ccccc1)c1nc2ccccc2[nH]1 (stereo unspecified)	/	/	/	-1	/	-9
CCOC(=O)C1=C(CSc2nc3c(cc2C#N)CN(C)CC3)OC(N)=C(C#N)C1c1ccc(Cl)cc1 (stereo unspecified)	3	57*	0	-23	6	-50
CCN(CC)C(=O)CSc1ncnc2sccc12	2	5	0	1	-11	-24
COCCn1c(SCc2ccc(C(=O)OC)o2)nc2ccccc2c1=O	-2	-6	2	5	-10	8
Cc1ccccc1Nc1nnc(SCc2nc3ccccc3c(=O)[nH]2)s1	/	0	4	/	/	/
O=S(=O)(c1ccc(Oc2ncnc3scc(-c4ccccc4)c23)cc1)N1CCOCC1	0	50*	-1	-9	-3	-21
COc1cc2c3nnc(-c4ccc(F)cc4)c-3cn(Cc3ccc(F)cc3)c2cc1OC	2	12	7	-3	94*	-17
O=C(N/N=C/c1ccc(O)cc1O)c1ccc(CN2C(=O)c3cccc4cccc2c34)cc1	0	54*	7	-7	-2	-22
O=C(NCc1ccccc1)c1ccc(S(=O)(=O)N2CCCCCC2)cc1	-3	/	/	1	77*	3
COc1ccc(-c2nc(SCc3ccc(C#N)cc3)[nH]c(=O)c2C#N)cc1	-2	16	-3	-2	-2	-19
N#Cc1ccc(-c2cccnc2)nc1SCC(=O)c1ccccc1	-8	-5	2	-136	173*	-91
O=C(CN1C(=O)COc2ccccc21)NCCCN1CCCCC1	-1	-7	4	-1	7	-19
O=c1cc(C(F)(F)F)[nH]c2c(C(F)(F)F)cccc12	-2	-11	4	15	-3	101*
CCOc1ccc(-n2c(COc3ccccc3)nnc2SCC(N)=O)cc1	1	-6	2	-5	-2	-18
N#Cc1c(-c2ccco2)cc(-c2ccccn2)nc1N	0	73*	3	-10	-4	-8
SMILES	DAGLB inhibitor	core dimer inh	NR2E3 ag-1	MT1-MMP act inh	Vif inh	NR2E3 ag-2
C=C1C(=O)O[C@@H]2[C@H]1[C@@H](OC(=O)/C(C)=C/C)C/C(C)=C\C(=O)/C=C(\C)[C@@H]2O	1	5	-1	-4	97*	42
O=C(NCc1ccccc1)C1=C[C@@H](c2ccccc2)C[C@@H](OCc2ccc(CO)cc2)O1	-1	9	3	-2	8	-21
CCCCn1c(NC(=O)c2ccc(F)cc2)c(C#N)c2nc3ccccc3nc21	/	10	22*	/	/	/
Cc1cccc(C(=O)N=c2c(C#N)cc3c(=O)n4cccc(C)c4nc3n2Cc2ccco2)c1	0	60*	-2	-2	1	-2
O=C(/C=C/Nc1ccc(Cc2ccc(N/C=C/C(=O)C(F)(F)F)cc2)cc1)C(F)(F)F	3	39	-5	-7	4	-140
O=C(Nc1cc(S(=O)(=O)N2CCOCC2)ccc1O)c1ccc(NS(=O)(=O)c2ccc(Cl)s2)cc1	3	-1	1	-2	1	18
CCOc1ncccc1C(=O)OCc1ccccc1	-5	0	0	-2	51*	8
CCN(CC(=O)Nc1ccc(NC(C)=O)cc1)C(=O)CCCc1nc2ccccc2s1	-2	/	-1	-2	10	-15
O=C(Nc1ccc(S(=O)(=O)Nc2ncccn2)cc1)C1CC(=O)N(c2ccc(Cl)cc2)C1 (stereo unspecified)	1	6	1	2	56*	-2
CC(C)CC(NC(=O)C(COCc1ccccc1)NC(=O)OC(C)(C)C)C(=O)NN (stereo unspecified)	-2	9	1	1	-3	12
N=c1c(C(=O)NCc2ccco2)cc2c(=O)n3ccccc3nc2n1CCc1ccccc1	3	52*	0	2	-4	-38
CCCCn1c(N)c(N(CCC(C)C)C(=O)c2cc(-c3ccco3)nc3ccccc23)c(=O)[nH]c1=O	7	49*	-2	-3	-5	-9
Fc1c(F)c(-n2nnc3ccccc32)c(F)c(F)c1Cl	-10	-1	-4	0	60*	12
CCCCN1C(=O)N(C)C2NC(=O)NC21 (stereo unspecified)	2	-14	9	-1	/	-8
Cc1ccc(-c2nn3c(C)nnc3c3ccccc23)cc1S(=O)(=O)NCc1ccccc1	2	-5	2	8	87*	-30
CCc1ccc(/C(C)=N\Nc2ccc([N+](=O)[O-])cc2)cc1	1	0	2	-31	60*	-45
CC(=O)N1CCC(C(=O)N2c3ccccc3N=C(c3ccc4c(c3)OCO4)C2C(=O)Nc2c(C)cccc2C)CC1 (stereo unspecified)	/	/	/	-2	/	/
COc1cc(/C=N/NC(=O)CCC(=O)NC2CCCCC2)ccc1C	0	4	0	2	51*	-26
CN1/C(=C\C=Nc2ccc3ccccc3c2)C(C)(C)c2ccccc21	-2	-5	3	-12	78*	-78
CN(CC(=O)Nc1ccc(F)cc1)C(=O)CSc1nncs1	3	1	3	3	16	-18
CN1/C(=C\C=N\NC(=O)c2cccnc2)C(C)(C)c2ccccc21	0	-24	-3	-5	-9	-13
